“And” between values parts separate entries of the source, which are not always exact repeats. Identical values can stand only once.
Test system: HEK-293T
Assay: Multiplex assay against HEK293T;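 on Population Tubulin-Different-Phenotype (%): share of the cells with healthy nuclei that show this phenotype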
Type: toxicity, cell-based
Conditions: human
Summary of the method: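 Cells stained live at seeding with Hoechst33342, BioTracker Green Microtubule Cytoskeleton Dye, MitoTracker Red and Annexin V Alexa Fluor 680 were imaged on a CQ1 microscope at 37°C and 5% CO2 after compound addition. Their classification by CellPathfinder machine-learning gating ran from Hoechst high-intensity objects versus normal cells, to healthy, pyknosed or fragmented nuclei among normal cells, to mitotic or apoptotic among pyknosed cells. Tubulin, mitochondrial-mass and membrane-permeability phenotypes are per cents of healthy-nucleus cells.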

[1] = 12 h, 1 µM, compound concentration 1 uM, replicate 1
[2] = 12 h, 1 µM, compound concentration 1 uM, replicate 2
[3] = 12 h, 10 µM, compound concentration 10 uM, replicate 1
[4] = 12 h, 10 µM, compound concentration 10 uM, replicate 2
[5] = 24 h, 1 µM, compound concentration 1 uM, replicate 1
[6] = 24 h, 1 µM, compound concentration 1 uM, replicate 2
[7] = 24 h, 10 µM, compound concentration 10 uM, replicate 1
[8] = 24 h, 10 µM, compound concentration 10 uM, replicate 2
[9] = 48 h, 1 µM, compound concentration 1 uM, replicate 1
[10] = 48 h, 1 µM, compound concentration 1 uM, replicate 2
[11] = 48 h, 10 µM, compound concentration 10 uM, replicate 1
[12] = 48 h, 10 µM, compound concentration 10 uM, replicate 2

OC1(c2ccc(Cl)cc2)CCN(Cc2c[nH]c3ccccc23)CC1
Population Apoptotic (%) [1]: 51%
Population Fragmented Nuclei (%) [1]: 20%
Population Healthy Nuclei (%) [1]: 14%
Population Hoechst High Intensity Objects (%) [1]: 15%
Population Membrane Permeable-Phenotype (%) [1]: 4%
Population Mitochondria Different-Phenotype (%) [1]: 63%
Population Mitotic Cells (%) [1]: 48%
Population Normal (%) [1]: 84%
Population Pyknosed Nuclei (%) [1]: 65%
Population Tubulin-Different-Phenotype (%) [1]: 45%
Total Cell Count [1]: 177
Population Apoptotic (%) [2]: 18%
Population Fragmented Nuclei (%) [2]: 6%
Population Healthy Nuclei (%) [2]: 29%
Population Hoechst High Intensity Objects (%) [2]: 6%
Population Membrane Permeable-Phenotype (%) [2]: 7%
Population Mitochondria Different-Phenotype (%) [2]: 34%
Population Mitotic Cells (%) [2]: 81%
Population Normal (%) [2]: 93%
Population Pyknosed Nuclei (%) [2]: 63%
Population Tubulin-Different-Phenotype (%) [2]: 42%
Total Cell Count [2]: 136
Population Apoptotic (%) [3]: 70%
Population Fragmented Nuclei (%) [3]: 11%
Population Healthy Nuclei (%) [3]: 11%
Population Hoechst High Intensity Objects (%) [3]: 15%
Population Membrane Permeable-Phenotype (%) [3]: 7%
Population Mitochondria Different-Phenotype (%) [3]: 100%
Population Mitotic Cells (%) [3]: 29%
Population Normal (%) [3]: 84%
Population Pyknosed Nuclei (%) [3]: 77%
Population Tubulin-Different-Phenotype (%) [3]: 92%
Total Cell Count [3]: 275
Population Apoptotic (%) [4]: 63%
Population Fragmented Nuclei (%) [4]: 5%
Population Healthy Nuclei (%) [4]: 14%
Population Hoechst High Intensity Objects (%) [4]: 9%
Population Membrane Permeable-Phenotype (%) [4]: 17%
Population Mitochondria Different-Phenotype (%) [4]: 89%
Population Mitotic Cells (%) [4]: 36%
Population Normal (%) [4]: 90%
Population Pyknosed Nuclei (%) [4]: 80%
Population Tubulin-Different-Phenotype (%) [4]: 86%
Total Cell Count [4]: 223
Population Apoptotic (%) [5]: 50%
Population Fragmented Nuclei (%) [5]: 22%
Population Healthy Nuclei (%) [5]: 30%
Population Hoechst High Intensity Objects (%) [5]: 16%
Population Membrane Permeable-Phenotype (%) [5]: 3%
Population Mitochondria Different-Phenotype (%) [5]: 70%
Population Mitotic Cells (%) [5]: 49%
Population Normal (%) [5]: 83%
Population Pyknosed Nuclei (%) [5]: 46%
Population Tubulin-Different-Phenotype (%) [5]: 42%
Total Cell Count [5]: 210
Population Apoptotic (%) [6]: 27%
Population Fragmented Nuclei (%) [6]: 6%
Population Healthy Nuclei (%) [6]: 52%
Population Hoechst High Intensity Objects (%) [6]: 5%
Population Membrane Permeable-Phenotype (%) [6]: 8%
Population Mitochondria Different-Phenotype (%) [6]: 30%
Population Mitotic Cells (%) [6]: 72%
Population Normal (%) [6]: 94%
Population Pyknosed Nuclei (%) [6]: 40%
Population Tubulin-Different-Phenotype (%) [6]: 50%
Total Cell Count [6]: 171
Population Apoptotic (%) [7]: 76%
Population Fragmented Nuclei (%) [7]: 14%
Population Healthy Nuclei (%) [7]: 3%
Population Hoechst High Intensity Objects (%) [7]: 16%
Population Membrane Permeable-Phenotype (%) [7]: 0%
Population Mitochondria Different-Phenotype (%) [7]: 100%
Population Mitotic Cells (%) [7]: 23%
Population Normal (%) [7]: 83%
Population Pyknosed Nuclei (%) [7]: 81%
Population Tubulin-Different-Phenotype (%) [7]: 100%
Total Cell Count [7]: 282
Population Apoptotic (%) [8]: 89%
Population Fragmented Nuclei (%) [8]: 5%
Population Healthy Nuclei (%) [8]: 8%
Population Hoechst High Intensity Objects (%) [8]: 8%
Population Membrane Permeable-Phenotype (%) [8]: 15%
Population Mitochondria Different-Phenotype (%) [8]: 73%
Population Mitotic Cells (%) [8]: 10%
Population Normal (%) [8]: 91%
Population Pyknosed Nuclei (%) [8]: 85%
Population Tubulin-Different-Phenotype (%) [8]: 84%
Total Cell Count [8]: 238
Population Apoptotic (%) [9]: 58%
Population Fragmented Nuclei (%) [9]: 19%
Population Healthy Nuclei (%) [9]: 53%
Population Hoechst High Intensity Objects (%) [9]: 13%
Population Mitochondria Different-Phenotype (%) [9]: 41%
Population Mitotic Cells (%) [9]: 41%
Population Normal (%) [9]: 86%
Population Pyknosed Nuclei (%) [9]: 26%
Population Tubulin-Different-Phenotype (%) [9]: 31%
Total Cell Count [9]: 247
Population Apoptotic (%) [10]: 7%
Population Fragmented Nuclei (%) [10]: 7%
Population Healthy Nuclei (%) [10]: 70%
Population Hoechst High Intensity Objects (%) [10]: 2%
Population Membrane Permeable-Phenotype (%) [10]: 6%
Population Mitochondria Different-Phenotype (%) [10]: 15%
Population Mitotic Cells (%) [10]: 92%
Population Normal (%) [10]: 97%
Population Pyknosed Nuclei (%) [10]: 22%
Population Tubulin-Different-Phenotype (%) [10]: 39%
Total Cell Count [10]: 264
Population Apoptotic (%) [11]: 71%
Population Fragmented Nuclei (%) [11]: 22%
Population Healthy Nuclei (%) [11]: 0%
Population Hoechst High Intensity Objects (%) [11]: 18%
Population Membrane Permeable-Phenotype (%) [11]: 0%
Population Mitochondria Different-Phenotype (%) [11]: 100%
Population Mitotic Cells (%) [11]: 28%
Population Normal (%) [11]: 81%
Population Pyknosed Nuclei (%) [11]: 77%
Population Tubulin-Different-Phenotype (%) [11]: 100%
Total Cell Count [11]: 295
Population Apoptotic (%) [12]: 89%
Population Fragmented Nuclei (%) [12]: 19%
Population Healthy Nuclei (%) [12]: 19%
Population Hoechst High Intensity Objects (%) [12]: 4%
Population Membrane Permeable-Phenotype (%) [12]: 4%
Population Mitochondria Different-Phenotype (%) [12]: 71%
Population Mitotic Cells (%) [12]: 10%
Population Normal (%) [12]: 95%
Population Pyknosed Nuclei (%) [12]: 60%
Population Tubulin-Different-Phenotype (%) [12]: 95%
Total Cell Count [12]: 224

CNCc1ccc(-c2cc(-c3nc(-c4ccc(S(=O)(=O)C(C)C)cc4)cnc3N)on2)cc1 [BERZOSERTIB]
Population Apoptotic (%) [1]: 44% and 25%
Population Fragmented Nuclei (%) [1]: 94% and 79%
Population Hoechst High Intensity Objects (%) [1]: 36% and 50%
Population Membrane Permeable-Phenotype (%) [1]: 31% and 34%
Population Mitochondria Different-Phenotype (%) [1]: 9%
Population Mitotic Cells (%) [1]: 55% and 75%
Population Normal (%) [1]: 63% and 49%
Population Tubulin-Different-Phenotype (%) [1]: 13%
Total Cell Count [1]: 865 and 596
Population Apoptotic (%) [2]: 14% and 11%
Population Fragmented Nuclei (%) [2]: 66%
Population Hoechst High Intensity Objects (%) [2]: 28% and 80%
Population Mitochondria Different-Phenotype (%) [2]: 0% and 16%
Population Mitotic Cells (%) [2]: 85% and 88%
Population Tubulin-Different-Phenotype (%) [2]: 50% and 60%
Total Cell Count [2]: 1257 and 695
Population Apoptotic (%) [3]: 37% and 15%
Population Fragmented Nuclei (%) [3]: 82% and 86%
Population Healthy Nuclei (%) [3]: 12% and 7%
Population Hoechst High Intensity Objects (%) [3]: 48% and 47%
Population Membrane Permeable-Phenotype (%) [3]: 46% and 29%
Population Mitochondria Different-Phenotype (%) [3]: 6% and 7%
Population Mitotic Cells (%) [3]: 62% and 85%
Population Normal (%) [3]: 51% and 52%
Population Pyknosed Nuclei (%) [3]: 5%
Population Tubulin-Different-Phenotype (%) [3]: 18% and 11%
Total Cell Count [3]: 918 and 667
Population Fragmented Nuclei (%) [4]: 95% and 56%
Population Hoechst High Intensity Objects (%) [4]: 34% and 86%
Population Mitochondria Different-Phenotype (%) [4]: 5% and 9%
Population Mitotic Cells (%) [4]: 68% and 92%
Population Tubulin-Different-Phenotype (%) [4]: 82% and 59%
Total Cell Count [4]: 1271 and 770
Population Apoptotic (%) [5]: 43% and 15%
Population Fragmented Nuclei (%) [5]: 91% and 64%
Population Hoechst High Intensity Objects (%) [5]: 39% and 65%
Population Membrane Permeable-Phenotype (%) [5]: 50% and 21%
Population Mitochondria Different-Phenotype (%) [5]: 7% and 13%
Population Mitotic Cells (%) [5]: 56% and 84%
Population Normal (%) [5]: 60% and 34%
Population Pyknosed Nuclei (%) [5]: 3% and 9%
Population Tubulin-Different-Phenotype (%) [5]: 30% and 11%
Total Cell Count [5]: 826 and 568
Population Hoechst High Intensity Objects (%) [6]: 33% and 85%
Population Membrane Permeable-Phenotype (%) [6]: 33% and 60%
Population Mitochondria Different-Phenotype (%) [6]: 4% and 6%
Population Mitotic Cells (%) [6]: 87% and 97%
Population Pyknosed Nuclei (%) [6]: 30%
Population Tubulin-Different-Phenotype (%) [6]: 71% and 81%
Total Cell Count [6]: 1330 and 870
Population Fragmented Nuclei (%) [7]: 65% and 58%
Population Healthy Nuclei (%) [7]: 16% and 26%
Population Hoechst High Intensity Objects (%) [7]: 46% and 73%
Population Membrane Permeable-Phenotype (%) [7]: 36% and 31%
Population Mitotic Cells (%) [7]: 40% and 88%
Population Normal (%) [7]: 53% and 26%
Population Pyknosed Nuclei (%) [7]: 17% and 14%
Population Tubulin-Different-Phenotype (%) [7]: 36% and 27%
Total Cell Count [7]: 767 and 657
Population Apoptotic (%) [8]: 23% and 0%
Population Hoechst High Intensity Objects (%) [8]: 36% and 86%
Population Membrane Permeable-Phenotype (%) [8]: 21% and 56%
Population Mitochondria Different-Phenotype (%) [8]: 14%
Population Mitotic Cells (%) [8]: 76% and 100%
Population Tubulin-Different-Phenotype (%) [8]: 78% and 76%
Total Cell Count [8]: 1281 and 924
